Assay outcomes from PubChem BioAssay.
A selection: hits, their analogues and other compounds. The true share with any hit is near 0.72%.
mIAP activ – mouse IAP activation | 330,000 tested, 0.24% active | activation factor at 10 µM | AID 2805 | muIAP, CDP-Star luminescence, 30 min; hits give high values; 1 = vehicle-only enzyme signal, 0 = enzyme-free wells;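 active = activation factor of at least 2 at 20 µM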
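Assay system: mouse IAP enzyme; reagent: chemiluminescent substrate CDP-Star; dosing: test compounds delivered from DMSO solution; schedule: 30 min at room temperature; measured by: luminescence from enzymatic CDP-Star hydrolysis; controls: DMSO-only wells and no-enzyme negative control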
hIAP act – human IAP activation; P09923; purified human IAP, CDP-Star luminescence, 30 min; hits give high values; 1 = vehicle-only enzyme, 0 = enzyme-free background; activation factor at 10 µM; 330,000 tested, 0.16% active; AID 2524;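 active = activation factor of the enzyme at least 2-fold when tested at 20 µM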
Target sequence (P09923 whole entry, looked up): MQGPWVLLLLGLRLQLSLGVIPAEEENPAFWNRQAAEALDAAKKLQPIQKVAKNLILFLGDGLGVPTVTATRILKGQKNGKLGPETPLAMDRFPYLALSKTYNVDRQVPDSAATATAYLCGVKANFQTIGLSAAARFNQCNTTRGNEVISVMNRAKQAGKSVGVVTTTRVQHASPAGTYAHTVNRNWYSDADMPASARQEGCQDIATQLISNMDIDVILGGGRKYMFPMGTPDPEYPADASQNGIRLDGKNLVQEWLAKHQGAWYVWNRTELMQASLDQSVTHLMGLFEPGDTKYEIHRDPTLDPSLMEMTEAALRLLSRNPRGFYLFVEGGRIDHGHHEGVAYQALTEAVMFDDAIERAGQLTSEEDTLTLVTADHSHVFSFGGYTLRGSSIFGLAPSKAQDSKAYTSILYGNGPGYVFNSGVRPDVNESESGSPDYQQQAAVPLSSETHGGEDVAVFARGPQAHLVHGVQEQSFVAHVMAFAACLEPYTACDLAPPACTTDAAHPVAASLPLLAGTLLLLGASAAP
bIAP activator – increases bovine intestinal alkaline phosphatase activity; purified bovine IAP, CDP-star luminescence, 30 min; hits give high values; fold of DMSO-control signal, blank-subtracted; activation factor at 20 µM; 200,000 tested, 0.17% active; AID 1016;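 active = activation factor of 2 or more at 20 µM, a signal rise over negative controls twice the positive control's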
hIAP block – blocks human intestinal alkaline phosphatase; P09923; purified IAP, CDP-Star luminescence, 30 min; inhibition, % at 10 µM; 330,000 tested, 0.12% active; AID 2544;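 active = inhibition reaching a set limit with compound at 10 µM in the primary screen, cut at about 35% in these data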;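 note: plate controls were DMSO wells with enzyme for no effect and no-enzyme buffer wells for full effect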
mIAP block – mouse IAP inhibition; purified mouse IAP, CDP-Star luminescence, 30 min; inhibition, % at 10 µM; 330,000 tested, 0.2% active;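 active = inhibition of at least 40% at 10 µM in the primary screen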;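 note: plate controls were DMSO with enzyme for no effect and no enzyme wells for full effect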
bIAP inhibitor – intestinal alkaline phosphatase (bovine) inhibition | purified bovine IAP, CDP-star luminescence, 30 min | inhibition, % at 20 µM | 190,000 tested, under 10 active;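 active = over 50% inhibition of intestinal alkaline phosphatase at 20 µM in the single-dose screen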
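test system = bovine IAP enzyme | medium = DEA buffer 100 mM, pH 9.8, with MgCl2 1.0 mM, ZnCl2 0.02 mM | detection = luminescence | dosing = single compound dose of 20 µM, 2% DMSO final | incubation = 30 min reaction at room temperature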
* marks the source's active call; other numbers are inactive results; i = inactive; / = no result given.

SMILES | mIAP activ | hIAP act | bIAP activator | hIAP block | mIAP block | bIAP inhibitor
Cn1cccc1CC(=O)NNC(=S)Nc1ccc(Cl)cc1 | 0.96 | 2.1* | 1 | -110 | 4 | -4
Cc1ccc(C(C)NC(=S)NCc2ccc(F)cc2)c(C)c1 (stereo unspecified) | 2.1* | 1.4 | / | -36 | -114 | /
O=C(CN1C(=O)c2ccccc2S1(=O)=O)c1ccc(F)c(F)c1 | 0.98 | 0.98 | / | 2 | 2 | /
CC(C)(C)[C@H]1COC(=O)CCCC/C=C\C[C@H](CC(=O)N(CCO)Cc2ccccc2)C(=O)N1 | 1.1 | 1.2 | / | -15 | -15 | /
CC(NC(=O)NC1CCCCC1)C(c1cccs1)N1CCN(Cc2ccccc2)CC1 (stereo unspecified) | 1.6 | 0.89 | 3.4* | 11 | -63 | -240
CCOC(=O)c1ccc(N2CCN(c3ccc(F)cc3)CC2)c(NC(=O)Nc2cccc(OC)c2)c1 | 2.8* | 1.1 | 0.7 | -15 | -184 | 33
CCOc1ccc(NC(=O)CC(c2ccccc2)c2ccc(F)cc2)cc1 (stereo unspecified) | 2.2* | 1.2 | 0.5 | -16 | -117 | 47
Cc1ccc(NC(=O)NCCCc2ccccc2)cc1 | 2.2* | 0.96 | 0.7 | 4 | -117 | 27
Cc1ccc(C(NC(=O)NC(C)c2ccccc2)C(Cl)(Cl)Cl)cc1F (stereo unspecified) | 14* | 0.87 | 0.7 | 13 | i | 26
C=CCN=C(NC#N)SCC(=O)NCc1ccccc1 | 0.96 | 1.1 | 2.2* | -14 | 4 | -124
FC(F)Oc1ccc(NC(=S)NCc2ccccc2)cc1Cl | 2.2* | 1.2 | 0.8 | -19 | -124 | 19
Cc1ccc(NC(=S)NC2CC3CCCC(C2)N3Cc2cccs2)cc1 (stereo unspecified) | 4.2* | 1.3 | 2* | -34 | -318 | -95
CSCCC(NS(=O)(=O)c1ccc2c(c1)oc(=O)n2C)C(=O)NCc1cccs1 (stereo unspecified) | 1 | 1.1 | / | -8 | -2 | /
O=c1[nH]c2cc(Cl)c([N+](=O)[O-])nc2[nH]1 | 0.47 | 0.87 | 0.6 | 13 | 54* | 38
O=C(CSC1=NS(=O)(=O)c2cc(Cl)ccc2N1)c1ccc(Cl)cc1 | 1 | 1.1 | / | -12 | 0 | /
Cc1ccc(OCCCn2c(CO)nc3ccccc32)cc1 | 0.97 | 1.2 | 6.7* | -22 | 3 | i
COc1cc(C(=O)NCC(=O)NCC(c2ccco2)N2CCCCC2)cc(OC)c1OC (stereo unspecified) | 1.1 | 1.1 | / | -6 | -10 | /
O=C(Nc1cccc2ccccc12)c1cn(-c2ccccc2)nc1-c1cccs1 | 2.2* | 1 | 1.1 | -2 | -118 | -12
CCc1ccc(S(=O)(=O)NC(=S)NC2CCCCC2)cc1 | 1 | 0.88 | 0.9 | 12 | -2 | 13
CC(C)c1ccc(NC(=S)NCc2ccc3c(c2)OCO3)cc1 | 2.5* | 1.1 | 0.9 | -8 | -152 | 7
S=C(NCc1ccc(Cl)cc1Cl)Nc1ccccc1 | 2.4* | 1.1 | 1.2 | -11 | -135 | -18
N/N=C(/Cc1nc2ccccc2[nH]1)c1ccc([N+](=O)[O-])cc1 | 0.97 | 0.93 | 1 | 7 | 3 | -1
CN(C)CCNC(=S)Nc1ccc(-c2nc3ccccc3[nH]2)cc1 | 1.1 | 0.96 | 1 | 4 | -12 | -4
S=C(NCCCc1ccccc1)Nc1ccc(Cl)cc1 | 2.7* | 0.95 | 0.9 | 5 | -165 | 11
Cc1cc(NS(=O)(=O)c2ccc(NC(=O)COc3ccccc3C(C)(C)C)cc2)no1 | 1 | 1 | / | -4 | 0 | /
SMILES | mIAP activ | hIAP act | bIAP activator | hIAP block | mIAP block | bIAP inhibitor
O=C(CN(Cc1ccccc1Cl)C(=O)CNS(=O)(=O)c1ccc(F)cc1)NCC1CCCO1 (stereo unspecified) | 1 | 0.97 | / | 2 | -4 | /
Cc1nn(Cc2ccc(F)cc2)c(C)c1NC(=O)C1c2ccccc2Oc2ccccc21 | 2.9* | 1.2 | 0.8 | -20 | -188 | 18
COc1ccc(Cn2c(C)c(C)c(C#N)c2NC(=O)Nc2cccc(C)c2)cc1 | 2.2* | 1 | 1.1 | -4 | -118 | -9
CCCCn1[nH]c(-c2ccccc2)cc1=O | 1 | 0.92 | 1 | 8 | 0 | 5
Cc1ccc(C(=O)NC(NC(=O)c2ccc(C)cc2)C(Cl)Cl)cc1 | 3.4* | 1.2 | 0.7 | -16 | -238 | 29
O=Cc1ccc(OCC(=O)Nc2ccccc2C(F)(F)F)cc1 | 1 | 1.2 | 1 | -21 | -4 | -1
CC(C)NC[C@@H](O)c1ccc(O)c(O)c1 | 0.57 | 1.1 | 0.9 | -5 | 43* | 11
CCOC(=O)c1ccc(NC(=O)NCc2ccc(OC)cc2)cc1 | 2.2* | 0.98 | 1.1 | 2 | -119 | -6
O=C(Nc1ccc2c(c1)OCO2)C1CCCN1C(=O)Nc1ccccc1 (stereo unspecified) | 1 | 0.95 | / | 5 | -3 | /
CCOc1ncccc1C(=O)Nc1ccc(OC)c(S(=O)(=O)N2CCOCC2)c1 | 1 | 1 | / | -4 | 0 | /
O=C(Cc1ccc(Br)cc1)Nc1nc2ccccc2[nH]1 | 0.97 | 1.6 | / | -56 | 3 | /
CSCCC(NC(=O)COc1ccccc1)C(=O)O (stereo unspecified) | 1.1 | 1.1 | 1.3 | -8 | -9 | -30
Oc1ccc(Br)cc1-c1cc(-c2ccco2)[nH]n1 | 0.76 | 1.1 | 1 | -14 | 24 | 0
O=C(Nc1ccc(Cl)c(Cl)c1)O/N=C/c1ccncc1 | 2.4* | 1 | 1.2 | -4 | -142 | -17
O=C(CC1Nc2cccc3cccc(c23)NC1=O)Nc1ccccc1 (stereo unspecified) | 0.63 | 1.1 | 1.1 | -9 | 37 | -8
Cc1ccc(C(C)C)c(OCCNC(=S)Nc2cccc3ccccc23)c1 | 2.3* | 1 | 0.5 | -4 | -130 | 46
C#CCOCCOCCOCCNc1nc(N2CCN(C(=O)C(Cc3cc4ccccc4[nH]3)n3cc(C(N)C(C)CC)nn3)CC2)nc(N2CCN(C(=O)C(Cc3cc4ccccc4[nH]3)n3cc(C(N)C(C)CC)nn3)CC2)n1 (stereo unspecified) | 1.8 | 0.91 | 3.9* | 9 | -78 | -292
COc1cccc(NC(=O)Nc2ccc3c(c2)N(C)C(=O)CS3)c1 | 2.7* | 1.2 | 1.1 | -18 | -170 | -10
CCc1ccc2c(COC(=O)C3CC(=O)N(CCc4ccccc4)C3)cc(=O)oc2c1 (stereo unspecified) | 0.94 | 1 | / | 0 | 6 | /
NC1=NN=C(N2N=C(c3ccccc3)CC2(O)C(F)(F)F)n2ncnc2C1 (stereo unspecified) | 0.72 | 1.1 | 1.4 | -10 | 28 | -41
COc1ccc(CNC(=O)C2CCN(c3nc(-c4ccccc4)nc4c3CCC4)CC2)cc1 | 1.2 | 1.3 | / | -29 | -22 | /
